Two molecules from ChEMBL document CHEMBL3997774, “Identification of Picrasidine C as a Subtype-Selective PPARα Agonist” (J Nat Prod, 2016) can be followed below.

Structures are written as SMILES. The source made the active and inactive calls. The rule behind the calls is not given here.

Holding throughout (type): cell-based
The target in series [1] is T1, Peroxisome proliferator-activated receptor gamma (Homo sapiens, UniProt P37231).
T1 sequence (P37231 whole entry): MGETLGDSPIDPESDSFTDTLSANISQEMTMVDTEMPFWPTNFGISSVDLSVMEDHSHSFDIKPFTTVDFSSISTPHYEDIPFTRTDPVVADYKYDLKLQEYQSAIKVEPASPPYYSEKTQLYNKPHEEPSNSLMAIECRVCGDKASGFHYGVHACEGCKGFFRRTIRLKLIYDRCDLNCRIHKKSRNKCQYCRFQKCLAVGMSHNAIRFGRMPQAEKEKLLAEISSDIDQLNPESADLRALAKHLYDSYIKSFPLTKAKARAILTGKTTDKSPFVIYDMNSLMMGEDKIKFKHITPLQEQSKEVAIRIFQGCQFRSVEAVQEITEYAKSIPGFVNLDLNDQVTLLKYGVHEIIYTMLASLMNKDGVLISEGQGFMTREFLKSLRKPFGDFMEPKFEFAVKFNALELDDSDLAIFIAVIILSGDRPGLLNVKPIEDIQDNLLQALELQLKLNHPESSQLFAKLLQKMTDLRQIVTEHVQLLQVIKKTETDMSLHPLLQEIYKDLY
The series is described as follows: Agonist activity at GAL4-DBD fused human PPARgamma-LBD (157 to 475 residues) expressed in human HepG2 cells at 0.1 to 20 uM after 24 hrs by luciferase reporter gene based mammalian one hybrid assay relative to control. The procedure, abridged:
(§1)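 HepG2 cells (DMEM, 10% FBS) transfected with GAL4-DBD/human PPAR-LBD expression vector (0.05 μg), GALRE-luc reporter (0.1 μg) and pGL4.74 Renilla (0.01 μg). After overnight incubation, 0.1–20 μM compound or 0.1% DMSO for 24 h. Dual-luciferase readout, firefly normalized to Renilla. Fold activation over solvent, four independent transfections (mean ± SD, n = 4).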
On the technique in general: A reporter such as luciferase makes a cellular process visible.

The target in series [2] is T2, Peroxisome proliferator-activated receptor delta (Homo sapiens, UniProt Q03181).
T2 sequence (Q03181 whole entry): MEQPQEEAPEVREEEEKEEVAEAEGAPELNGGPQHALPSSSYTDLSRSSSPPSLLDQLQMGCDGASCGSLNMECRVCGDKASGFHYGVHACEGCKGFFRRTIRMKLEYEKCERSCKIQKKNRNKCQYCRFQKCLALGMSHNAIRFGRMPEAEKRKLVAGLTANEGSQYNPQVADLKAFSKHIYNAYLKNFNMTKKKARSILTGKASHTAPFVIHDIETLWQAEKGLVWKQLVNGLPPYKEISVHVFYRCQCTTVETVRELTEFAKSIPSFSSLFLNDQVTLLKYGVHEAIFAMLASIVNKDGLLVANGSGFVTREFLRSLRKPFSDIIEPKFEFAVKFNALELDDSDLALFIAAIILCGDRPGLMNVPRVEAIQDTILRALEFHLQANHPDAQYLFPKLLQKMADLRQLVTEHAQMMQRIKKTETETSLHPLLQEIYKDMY
The series is described as follows: Agonist activity at GAL4-DBD fused human PPARbeta/delta-LBD (136 to 441 residues) expressed in human HepG2 cells at 0.1 to 20 uM after 24 hrs by luciferase reporter gene based mammalian one hybrid assay relative to control. The method, boiled down:
as §1

The target of series [3] is T3, Peroxisome proliferator-activated receptor alpha (Homo sapiens) (UniProt Q07869).
T3 sequence (whole entry): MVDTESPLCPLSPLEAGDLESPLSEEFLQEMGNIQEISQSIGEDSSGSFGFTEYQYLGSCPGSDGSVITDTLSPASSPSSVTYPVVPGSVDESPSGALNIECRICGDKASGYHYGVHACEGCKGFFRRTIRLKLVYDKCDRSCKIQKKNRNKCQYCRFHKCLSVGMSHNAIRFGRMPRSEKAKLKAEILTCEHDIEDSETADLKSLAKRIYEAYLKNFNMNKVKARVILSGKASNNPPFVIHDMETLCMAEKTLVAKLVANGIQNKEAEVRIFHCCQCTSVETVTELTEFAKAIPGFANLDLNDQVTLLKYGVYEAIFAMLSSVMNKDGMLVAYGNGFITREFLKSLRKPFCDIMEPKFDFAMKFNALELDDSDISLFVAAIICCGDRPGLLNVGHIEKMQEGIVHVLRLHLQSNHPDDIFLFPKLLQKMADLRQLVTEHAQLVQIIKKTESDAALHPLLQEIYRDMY
Kind of series: Agonist activity at PPARalpha in human THP1 cells assessed as induction of PDK4 mRNA expression at 20 uM in presence of MK-886 after 24 hrs by RT-qPCR analysis. The procedure, abridged:
(§2)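 PMA-differentiated THP-1 cells (200 nM, 48 h) pretreated 1 h with MK-886 (200 μM), then given compound or 0.1% DMSO for 24 h. Target mRNA measured by SYBR RT-qPCR and normalized to β-actin. Fold induction over solvent, four experiments (mean ± SD, n = 4).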
(In qPCR the cycle at which signal appears reflects the starting amount.)

The target in series [4] is T3, Peroxisome proliferator-activated receptor alpha (Homo sapiens). The series is described as follows: Agonist activity at PPARalpha in human THP1 cells assessed as induction of PDK4 mRNA expression after 24 hrs by RT-qPCR analysis. The procedure, abridged:
(§3)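 THP-1 cells (RPMI-1640, 10% FBS) differentiated with 200 nM PMA for 48 h, then treated 24 h with compound (1, 10, 20 μM; reference 50 μM) or 0.1% DMSO. Total RNA extracted, reverse transcribed. SYBR qPCR, 40 cycles (98 °C 5 s, 55 °C 20 s, 72 °C 30 s). Normalized to β-actin mRNA. Fold over solvent, n = 4 (mean ± SD).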

For series [5] the target is unchanged. The series is described as follows: Agonist activity at PPARalpha in human THP1 cells assessed as induction of PPARalpha mRNA expression at 20 uM in presence of MK-886 after 24 hrs by RT-qPCR analysis. The method, boiled down: as §2
The target is the same in series [6]. Kind of series: Agonist activity at full length human N-terminal Myc-tagged PPARalpha expressed in human HepG2 cells coexpressing RXRalpha assessed as transcriptional activation of PPRE at 10 uM incubated for 24 hrs by dual luciferase reporter gene assay. The procedure, abridged: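 HepG2 cells co-transfected with PPRE-luc reporter (0.1 μg), PPARα and RXRα expression vectors (0.05 μg each) and pGL4.74 (0.01 μg). Treated 24 h with test compound or 0.1% DMSO. Dual-luciferase readout, firefly/Renilla. Fold activation over solvent, four independent transfections (mean ± SD, n = 4).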

For series [7] the target is unchanged. Kind of series: Agonist activity at PPARalpha in human THP1 cells assessed as induction of PPARalpha mRNA expression after 24 hrs by RT-qPCR analysis. The method, boiled down: as §3
For series [8] the target is unchanged. Kind of series: Agonist activity at PPARalpha in human THP1 cells assessed as induction of ABCA1 mRNA expression after 24 hrs by RT-qPCR analysis. The method, boiled down: as §3
For series [9] the target is unchanged. Kind of series: Agonist activity at PPARalpha in human THP1 cells assessed as induction of CPT-1 mRNA expression at 20 uM in presence of MK-886 after 24 hrs by RT-qPCR analysis. The method, boiled down:
as §2

The test system of series [10] is HepG2. Kind of series: Cytotoxicity against human HepG2 cells assessed as reduction in cell viability at 10 uM after 24 hrs by MTS assay. The note with it: hepg2, 24 h. On the technique in general: Formazan colour is commonly taken as a measure of viable cells.
In series [11] the test system is THP-1. Kind of series: Cytotoxicity against PMA-differentiated human THP1 cells assessed as reduction in cell viability at 10 uM after 24 hrs by MTS assay. The note with it: thp-1, 24 h.
The target in series [12] is T3, Peroxisome proliferator-activated receptor alpha (Homo sapiens). Kind of series: Agonist activity at GAL4-DBD fused human PPARalpha-LBD (159 to 468 residues) expressed in human HepG2 cells at 10 uM after 24 hrs by dual luciferase reporter gene based mammalian one hybrid assay relative to control. The method, boiled down:
as §1

The target is the same in series [13]. The series is described as follows: Agonist activity at GAL4-DBD fused human PPARalpha-LBD (159 to 468 residues) expressed in human HepG2 cells after 24 hrs by dual luciferase reporter gene based mammalian one hybrid assay relative to control. The method, boiled down:
as §1

Series [14] shares this target. The series is described as follows: Agonist activity at PPARalpha in human THP1 cells assessed as induction of CPT-1 mRNA expression after 24 hrs by RT-qPCR analysis. The method, boiled down:
as §3

Series [15] concerns the target T4, Peroxisome proliferator-activated receptor delta (Homo sapiens) (UniProt Q03181).
T4 sequence (whole entry): T2 sequence (Q03181 whole entry)
Kind of series: Antagonist activity at GAL4-DBD fused human PPARbeta/delta-LBD (136 to 441 residues) expressed in human HepG2 cells assessed as inhibition of GW0742-induced receptor activation at 10 uM by luciferase reporter gene based mammalian one hybrid assay. The procedure, abridged: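 HepG2 cells transfected with GAL4/PPARβ/δ-LBD vector (0.05 μg), GALRE-luc (0.1 μg) and pGL4.74 (0.01 μg). Treated 24 h with 10 μM compound, 10 μM GW0742, or both together, vs 0.1% DMSO. Dual-luciferase, Renilla-normalized. Fold over solvent, four transfections (mean ± SD, n = 4).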

The target of series [16] is T3, Peroxisome proliferator-activated receptor alpha (Homo sapiens). Kind of series: Agonist activity at PPARalpha in human THP1 cells assessed as induction of ABCA1 mRNA expression at 20 uM in presence of MK-886 after 24 hrs by RT-qPCR analysis. The procedure, abridged:
as §2

Take `COc1cccc2c1[nH]c1c(CCC(OC)C(=O)c3nccc4c3[nH]c3ccccc34)ncc(OC)c12` (configuration not stated) [PICRASIDINE C]: the Activity result in series [1] was “Not Active”; in series [2], “Not Active”; in series [4], “Dose-dependent effect”; in series [7], “Dose-dependent effect”; in [8] it was “Dose-dependent effect”; in series [10] it was “Non-Toxic”. For the same molecule, the Activity result in [11] is “Non-Toxic”; in [13], “Dose-dependent effect”; in series [14] it was “Dose-dependent effect”. For the same molecule, the result in series [3], in series [5], in series [9] and in [16] was inactive. Moreover, the result in series [6] and in series [12] was Active. Moreover, the inhibition entry in series [15] was “inactive”.
For `Cc1cccc(Nc2cc(Cl)nc(SCC(=O)O)n2)c1C`, the outcome in [12] was Active.
